An excerpt weighted towards active compounds, which were near 1.6% of everything screened.
TbMetRS inhib: Trypanosoma brucei MetRS inhibition. 360,000 tested, 0.4% active. purified T. brucei MetRS, ATP depletion, Kinase-Glo luminescence. inhibition, % at 11.9 µM. AID 624268;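 active = inhibition above a per-plate cutoff of the control wells' mean inhibition plus 3 SD, cut at about 5.5% in these data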
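Dosing: 11.9 µM single point; system: parasite MetRS enzyme; technique: luminescence of leftover ATP; times: 15 min enzyme-compound preincubation, 2 h reaction, 10 min detection, 25 °C; replicates: each compound tested once; read-out basis: percent inhibition relative to median high and low control wells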
Rin1-Abl PPI inh: human Rin1-Abl interaction inhibition; inhibition, % at 7.35 µM; 360,000 tested, 0.4% active; P00519+Q13671; AID 588664; TR-FRET Rin1/Abl binding, biochemical; in the data active = inhibition above about 5%, passing the limit was not always enough
SKN-1 block: blocks SKN-1 activity in C. elegans | C. elegans VP596 Pgst-4::GFP/RFP ratio, acrylamide-induced, 24 h | inhibition, % at 21.8 µM | 360,000 tested, 0.49% active | AID 624304;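 active = interference check ratio from 0.5 to 1.5 plus GFP to RFP signal ratio inhibition reaching or exceeding a fixed threshold, cut at about 30% in these data, passing the limit was not always enough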
MT1-MMP act inh: blocks activation of human MT1-MMP | AID 651647 | GFP/RFP ratio change, % at 20 µM | P50281 | 360,000 tested, 0.061% active | HT1080 RFP-PRO-GFP cells, GFP/RFP ratio fluorescence, overnight; percent of plate control window, DMSO zero;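 active = GFP/RFP ratio change of at least 30% with cell ATP level not reduced by more than half and red fluorescence within 50% of control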
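Assay system – RFP-PRO-GFP reporter HT1080 cells · Compound dosing – single dose of 20 µM compound, 1% DMSO final · Incubation – overnight compound exposure at 37 °C · Measure – GFP/RFP fluorescence ratio · Benchmarks – DMSO wells and RFP-L50D-GFP cells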
Arr AP2 block: blocks beta-arrestin peptide binding to AP2 adaptin | FITC-arrestin peptide / GST-AP2 beads, flow cytometry; AP2 beta2 appendage carries R879A mutation | inhibition, % at 10 µM | 340,000 tested, 0.31% active | AID 504490;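 active = inhibition above a set limit, near 3 SD of compounds lacking own fluorescence, cut at about 54% in these data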
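system = GST-tagged AP2 beta2-adaptin appendage (R879A) on 4 µm glutathione beads | reagent = FITC-labelled arrestin peptide probe, 50 nM final | schedule = compound with beads 12 min RT, then probe 1 h RT | signal = HyperCyt-sampled flow cytometry, FL1 channel, ex 488/em 535 nm | read-out = percent response from loss of bead-bound FITC fluorescence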
Arr AP2 CP1: blocks beta-arrestin peptide binding to human AP2 | shares compounds with Arr AP2 block | GST-AP2 beads, FITC arrestin peptide binding, flow cytometry; GST-fused beta2-adaptin appendage, R879A mutant | inhibition, % at 10 µM | 1,300 tested, 2% active;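 active = inhibition above a set limit, roughly 3 SD of non-fluorescent compound noise, cut at about 38% in these data; inactive = inhibition at or below that limit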;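 note: loss of bead fluorescence from 50 nM FITC arrestin peptide bound to appendage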
GST GSH counter: disrupts GST binding to glutathione beads, arrestin-AP2 artifact | shares compounds with Arr AP2 block | GST-fluorescein binding to GSH beads, fluorescence, counter-screen | inhibition, % at 10 µM | 1,300 tested, 2% active | AID 588338;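 active = inhibition above 50%, about 3 SD of the inhibition seen with non-fluorescent compounds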;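 note: fluorescein maleimide labelled GST captured on 4 micron glutathione beads; higher means more loss of bead fluorescence from quenching or blocked binding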
Hits are given with their value; – = inactive; · = no result shown.

SMILES	TbMetRS inhib	Rin1-Abl PPI inh	SKN-1 block	MT1-MMP act inh	Arr AP2 block	Arr AP2 CP1	GST GSH counter
CCS(=O)(=O)c1ccc(OC)c(N=Nc2ccc(O)c3ncccc23)c1	–	–	–	–	–	·	·
O=C(Nc1cccc(S(=O)(=O)N2CCOCC2)c1)c1cc(=O)[nH]c2ccccc12	–	–	–	–	–	–	–
CCCCn1nnnc1C1(C)CCC(=O)N1Cc1cc(OC)ccc1OC (stereo not given)	–	·	–	–	·	·	·
CCOC(=O)C1=C(COC(=O)Cc2c(F)cccc2Cl)NC(=O)NC1C (stereo not given)	–	–	–	–	–	–	–
CCc1ccc(NC(=O)C2CCN(S(=O)(=O)c3c(C)noc3/C=C/N(C)C)CC2)cc1	–	–	–	–	55	–	–
COc1ccc(S(=O)(=O)NCCC(=O)N2CCCC2)cc1N(C)S(C)(=O)=O	–	–	–	–	55.9	–	–
Cc1cn([C@H]2C[C@H](O)[C@@H](/C=C/C(=O)N3CCN(Cc4ccc(F)cc4)CC3)O2)c(=O)[nH]c1=O	–	–	–	–	·	·	·
CN(CCc1ccccc1)C(=O)c1ccc(NC(=O)Cc2ccc(NC(=O)C3CCCN(C(=O)C4CCC4)C3)cc2)cc1 (stereo not given)	–	–	–	–	–	·	·
CCCCn1c(SCC(=O)N2CCC(C)CC2)nc2cc(S(N)(=O)=O)ccc21	–	–	–	–	–	·	·
Cn1c(=O)c2c(nc(SCC(=O)Nc3ccccc3)n2C)n(C)c1=O	–	–	–	–	–	·	·
O=C(Cc1ccc(F)cc1)N1CCC2(CC1)NCCc1[nH]cnc12	–	–	–	–	56	–	–
COc1cccc2cc(C(=O)N3CCc4ccccc43)c(=O)oc12	–	–	–	–	–	·	·
COc1ccc(NC(=O)/C(C#N)=C\C=C\c2ccco2)cc1	–	–	–	–	71.6	–	–
CC1=C(C(=O)N2CCOCC2)CC(CC(=O)NC2CCCCC2)C(=O)N1Cc1ccc(C(C)(C)C)cc1 (stereo not given)	–	–	–	–	·	·	·
N#Cc1c(SCC(=O)Nc2ccccc2)nsc1SCC(=O)Nc1ccccc1	–	–	–	–	109	–	–
CC(C)(C)NC(=O)C1(C)CCC(=O)N1CCCn1ccnc1 (stereo not given)	–	–	–	–	·	·	·
COc1cc(OC)cc(C(=O)Nc2ccc(S(=O)(=O)Nc3ncccn3)cc2)c1	–	–	–	–	55	–	–
O=C(Cn1nc(Cl)nc1Cl)c1ccccc1	–	–	–	–	55	–	–
O=C(N/N=C/c1cccc([N+](=O)[O-])c1)C1COc2ccccc2O1 (stereo not given)	–	–	–	–	58	–	–
Cc1ccc(C)c(N2CCN(c3ccncc3N)CC2)c1	–	–	–	–	55.0	–	–
O=C(CSc1ccc(-c2ccccc2)nn1)NC1CCCCC1	–	–	–	–	63.1	–	–
O=C(Nc1ccccc1[N+](=O)[O-])C1COc2ccccc2O1 (stereo not given)	–	–	–	–	56	–	–
N#C/C(=C/c1cn(-c2ccccc2)nc1-c1cccc(S(=O)(=O)N2CCOCC2)c1)C(=O)NCc1ccco1	–	–	–	–	99.1	–	–
Cc1ccc(N2CCN(C(C(=O)Nc3c(C)cccc3C)c3ccccc3OC(F)(F)F)CC2)cc1 (stereo not given)	–	·	–	–	·	·	·
COC(=O)c1c(NC(=O)/C=C/C(=O)O)sc(C)c1-c1ccc(C(C)C)cc1	–	–	–	–	57	–	–
SMILES	TbMetRS inhib	Rin1-Abl PPI inh	SKN-1 block	MT1-MMP act inh	Arr AP2 block	Arr AP2 CP1	GST GSH counter
COCCN1C(=O)/C(=C/c2ccc(N3CCCC3)cc2C)SC1=S	–	–	–	–	103	–	–
CCC(C(=O)NCc1ccccc1)n1c(CSCCOc2ccccc2)nc2ccccc21 (stereo not given)	–	·	–	–	·	·	·
COc1cc2c(cc1NC(=O)C(C)NCc1ccccc1)oc1ccccc12 (stereo not given)	–	–	–	–	–	–	–
COc1cc2c(cc1NC(=O)COC(=O)[C@@H](NS(=O)(=O)c1ccccc1)C(C)C)oc1ccccc12	–	–	–	–	–	·	·
CCCCn1nnc(NC(=O)c2sc3cc(Cl)ccc3c2Cl)n1	–	–	–	–	–	·	·
COc1ccc(OC)c(NC(=O)COC(=O)c2cc3c(s2)CCC3)c1	–	–	–	–	79.5	–	–
CCNc1nc(-c2cc(C)n(Cc3ccco3)c2C)cs1	–	–	–	–	–	·	·
CCOC(=O)C1=C(COC(=O)C(CC)c2ccccc2)NC(=O)NC1C (stereo not given)	–	–	–	–	67.2	–	–
Cc1cccc(-n2c(SCC(=O)NCc3ccco3)nnc2-c2ccco2)c1	–	–	–	–	–	·	·
CCN1CCN(CCC(=O)Nc2ccc(Br)c(C)c2)CC1	–	–	–	–	–	·	·
O=C(NCC[C@H]1CC[C@@H](NC(=O)C2CCC2)[C@@H](CO)O1)c1cc(Cl)cc(Cl)c1	–	·	–	–	·	·	·
COc1ccc2c(c1O)-c1ccccc1CCN(C)C2	–	–	–	–	–	·	·
CC(C)c1nc2sc3c(NCc4ccccc4)ncnc3c2c2c1COC(C)(C)C2	–	–	–	–	–	·	·
CCCNC(=O)c1onc(CS(=O)(=O)c2cc(C)cc(C)c2)c1C(=O)NCCC	–	–	–	–	–	·	·
NC(=O)[C@@H]1CCCN1Cc1c(C(=O)N2CCN(C3CCCCC3)CC2)nc2ccccn12	–	–	–	–	54	–	–
OCC[C@H]1NCc2cc(CO)cc(-c3ccccc3)c21	–	–	–	–	–	·	·
CCN(c1ccccc1)S(=O)(=O)c1cccc(C(=O)NCC2(N(C)C)CCCCC2)c1	–	–	–	–	–	–	–
Cc1ccc(C(=O)NC(NCc2ccco2)C(Cl)(Cl)Cl)cc1 (stereo not given)	–	–	–	–	55.0	–	–
CC(=O)c1cccc(NC(=O)c2ccc(-c3c(C)noc3C)c3ccoc23)c1	–	–	–	–	·	·	·
N#Cc1cn(-c2ccccc2)nc1C(=O)c1ccccc1	–	–	–	–	83.0	–	–
CCSc1nnc(NC(=O)C2CSC3(C)CCC(=O)N23)s1 (stereo not given)	–	–	–	–	60.2	–	–
CCCCNC(=O)C1(C)CCN1Cc1cc(C)ccc1C (stereo not given)	–	–	–	–	·	·	·
C=CCN1C(=O)/C(=C/c2ccsc2)SC1=S	–	–	–	–	–	·	·

Compound activity (PubChem BioAssay)
